In ChEMBL document CHEMBL3271979, “Inhibition of solid tumors by nitrosoureas. 1. Lewis lung carcinoma” (1977):
Activity calls are given as the source filed them. The calls are words filed in the database; no cut-off is given here.

Legend:
Mus musculus [1] = test: Antitumor activity against mouse advanced Lewis lung carcinoma allografted in BDF1 mouse assessed as disease cure at 52 mg/kg, ip administered as single dose on 7th day post-tumor implantation measured for 80 days post-drug treatment; type: functional, organism-based; set-up: dose 52 mg/kg
In short: (§1)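 BDF1 mice (C57Blk/6 × DBA/2) implanted sc by trocar with Lewis lung tumor fragments of about 40 mg, taken only from bacteriologically sterile donor tumors. Mice bearing tumors of about 400 mg (day 6-7) were selected. Each received a single ip dose on day 7, at or below the LD10 in normal mice. Groups were of 10 mice. Tumor weight was taken from calipers as w = ab²/2, measured at least twice weekly. Matched non-tumor mice served as toxicity controls.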

[2] = Antitumor activity against mouse advanced Lewis lung carcinoma allografted in BDF1 mouse assessed as increase in host life span at 52 mg/kg, ip administered as single dose on 7th day post-tumor implantation; type: functional; conditions: route intraperitoneal
In short: (§2)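 BDF1 mice (C57Blk/6 × DBA/2) implanted sc by trocar with about 40 mg Lewis lung tumor fragments from bacteriologically sterile donors. Advanced-disease groups held tumors of about 400 mg by day 6-7, sized by caliper (w = ab²/2). Single ip injection on day 7, in water or saline vehicle, at or below the LD10 in normal mice. Tumors measured at least twice weekly.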

Mus musculus [3] = test: Antitumor activity against mouse advanced Lewis lung carcinoma allografted in ip dosed BDF1 mouse assessed as complete regression of established tumor administered as single dose on day 6 or 7 post-tumor implantation; type: functional, organism-based; in short: as §1
Mus musculus [4] = test: Antitumor activity against mouse advanced Lewis lung carcinoma allografted in ip dosed BDF1 mouse assessed as disease cure administered as single dose on day 6 or 7 post-tumor implantation; type: functional, organism-based; in short: as §1
Mus musculus [5] = test: Antitumor activity against mouse advanced Lewis lung carcinoma allografted in BDF1 mouse assessed as disease cure at 93 mg/kg, ip administered as single dose on 7th day post-tumor implantation measured for 80 days post-drug treatment; type: functional, organism-based; set-up: dose 93 mg/kg; in short: as §2
Mus musculus [6] = test: Antitumor activity against mouse advanced Lewis lung carcinoma allografted in BDF1 mouse assessed as disease cure at 62 mg/kg, ip administered as single dose on 7th day post-tumor implantation measured for 80 days post-drug treatment; type: functional, organism-based; set-up: dose 62 mg/kg; in short: as §2
[7] = Antitumor activity against mouse advanced Lewis lung carcinoma allografted in BDF1 mouse assessed as increase in host life span at 93 mg/kg, ip administered as single dose on 7th day post-tumor implantation; type: functional; conditions: route intraperitoneal; in short: as §2
[8] = Antitumor activity against mouse advanced Lewis lung carcinoma allografted in BDF1 mouse assessed as increase in host life span at 62 mg/kg, ip administered as single dose on 7th day post-tumor implantation; type: functional; conditions: route intraperitoneal; in short: as §2
Mus musculus [9] = test: Antitumor activity against mouse advanced Lewis lung carcinoma allografted in BDF1 mouse assessed as complete regression of established tumor at 93 mg/kg, ip administered as single dose on 7th day post-tumor implantation; type: functional, organism-based; set-up: dose 93 mg/kg; in short: as §2
Mus musculus [10] = test: Antitumor activity against mouse advanced Lewis lung carcinoma allografted in BDF1 mouse assessed as complete regression of established tumor at 62 mg/kg, ip administered as single dose on 7th day post-tumor implantation; type: functional, organism-based; set-up: dose 62 mg/kg; in short: as §2
[11] = Antitumor activity against mouse advanced Lewis lung carcinoma allografted in ip dosed BDF1 mouse assessed as increase in host lifespan administered as single dose on day 6 or 7 post-tumor implantation; type: functional
In short: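 Advanced Lewis lung model: about 40 mg fragments implanted sc by trocar into BDF1 mice, and mice with tumors of about 400 mg (day 6-7) selected. Tumor weight from calipers, w = ab²/2. Agent given as one ip dose in distilled water or physiological saline. Nontumor-bearing mice received matching doses as toxicity controls.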

Mus musculus [12] = test: Antitumor activity against mouse advanced Lewis lung carcinoma allografted in BDF1 mouse assessed as disease cure at 9 mg/kg, ip administered as single dose on 7th day post-tumor implantation measured for 80 days post-drug treatment; type: functional, organism-based; set-up: dose 9 mg/kg; in short: as §1
[13] = Antitumor activity against mouse advanced Lewis lung carcinoma allografted in BDF1 mouse assessed as increase in host life span at 9 mg/kg, ip administered as single dose on 7th day post-tumor implantation; type: functional; conditions: route intraperitoneal; in short: as §2
Mus musculus [14] = test: Antitumor activity against mouse advanced Lewis lung carcinoma allografted in BDF1 mouse assessed as complete regression of established tumor at 9 mg/kg, ip administered as single dose on 7th day post-tumor implantation; type: functional, organism-based; set-up: dose 9 mg/kg; in short: as §1
Mus musculus [15] = test: Antitumor activity against mouse advanced Lewis lung carcinoma allografted in BDF1 mouse assessed as disease cure at 144 mg/kg, ip administered as single dose on 7th day post-tumor implantation measured for 80 days post-drug treatment; type: functional, organism-based; set-up: dose 144 mg/kg; in short: as §1
[16] = Antitumor activity against mouse advanced Lewis lung carcinoma allografted in BDF1 mouse assessed as increase in host life span at 144 mg/kg, ip administered as single dose on 7th day post-tumor implantation; type: functional; conditions: route intraperitoneal; in short: as §2
Mus musculus [17] = test: (§3) Antitumor activity against mouse early Lewis lung carcinoma allografted in ip dosed BDF1 mouse assessed as disease cure administered as single dose on 1 or 2 days post-tumor implantation measured for 80 days post-drug treatment; type: functional
In short: (§4)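 BDF1 mice implanted sc by trocar with ~40 mg Lewis lung fragments from sterile donor tumors. A single ip dose was given on day 1 or 2 after implant, in water or saline vehicle. Cures were scored in animals observed for at least 80 days after treatment. Drug-toxicity controls were matched non-tumor-bearing mice monitored for body weight and deaths.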

Mus musculus [18] = test: Antitumor activity against mouse early Lewis lung carcinoma allografted in ip dosed BDF1 mouse administered as single dose on 1 or 2 days post-tumor implantation measured for 80 days post-drug treatment; type: functional, organism-based; in short: as §4
[19] = Ratio of ED50 for antitumor activity against mouse L1210 cells allografted in ip dosed mouse to LD10 for mouse
[20] = Antitumor activity against mouse early Lewis lung carcinoma allografted in BDF1 mouse assessed as increase in host life span at 20 mg/kg, ip administered as single dose on 1 or 2 days post-tumor implantation; type: functional; conditions: route intraperitoneal
In short: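 BDF1 mice (C57Blk/6 × DBA/2) implanted sc by trocar with ~40 mg Lewis lung tumor fragments from bacteriologically sterile donor tumors. Single ip dose on day 1 or 2, as a solution or suspension in water (CMC or gum acacia) or saline (HPC or Tween 80). Read-out is […]. Same-dose toxicity controls were run in nontumor-bearing mice.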

[21] = Antitumor activity against mouse early Lewis lung carcinoma allografted in BDF1 mouse assessed as increase in host life span at 13 mg/kg, ip administered as single dose on 1 or 2 days post-tumor implantation; type: functional; conditions: route intraperitoneal
In short: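 Early disease: BDF1 mice carrying sc trocar implants of about 40 mg Lewis lung fragments. One ip dose given on day 1 or 2 after implant, in distilled water or saline, at ≤0.5 ml. Endpoints were % increase in life-span of dying animals and delay in days for the primary tumor to reach 1 g. Untreated controls served as reference.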

Mus musculus [22] = test: Antitumor activity against mouse advanced Lewis lung carcinoma allografted in BDF1 mouse assessed as disease cure at 30 mg/kg, ip administered as single dose on 7th day post-tumor implantation measured for 80 days post-drug treatment; type: functional, organism-based; set-up: dose 30 mg/kg; in short: as §1
Mus musculus [23] = test: Antitumor activity against mouse advanced Lewis lung carcinoma allografted in BDF1 mouse assessed as disease cure at 20 mg/kg, ip administered as single dose on 7th day post-tumor implantation measured for 80 days post-drug treatment; type: functional, organism-based; set-up: dose 20 mg/kg; in short: as §1
[24] = Antitumor activity against mouse advanced Lewis lung carcinoma allografted in BDF1 mouse assessed as increase in host life span at 30 mg/kg, ip administered as single dose on 7th day post-tumor implantation; type: functional; conditions: route intraperitoneal; in short: as §2
[25] = Antitumor activity against mouse advanced Lewis lung carcinoma allografted in BDF1 mouse assessed as increase in host life span at 20 mg/kg, ip administered as single dose on 7th day post-tumor implantation; type: functional; conditions: route intraperitoneal; in short: as §2
[26] = Antitumor activity against mouse early Lewis lung carcinoma allografted in BDF1 mouse assessed as time delay in tumor growth at 13 mg/kg, ip administered as single dose on 1 or 2 days post-tumor implantation; type: functional; conditions: route intraperitoneal
In short: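 Sc trocar implants of about 40 mg Lewis lung fragments in BDF1 mice. A single ip injection was given on day 1 or 2, in water or physiological saline, at ≤0.5 ml. Tumor size came from caliper length and width as w = ab²/2, measured at least twice weekly. Growth delay is the extra days taken to reach 1 g, compared with untreated controls.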

[27] = as §3; type: functional; in short: as §4
Mus musculus [28] = test: Antitumor activity against mouse advanced Lewis lung carcinoma allografted in BDF1 mouse assessed as disease cure at 67 mg/kg, ip administered as single dose on 7th day post-tumor implantation measured for 80 days post-drug treatment; type: functional, organism-based; set-up: dose 67 mg/kg; in short: as §1
[29] = Antitumor activity against mouse advanced Lewis lung carcinoma allografted in BDF1 mouse assessed as increase in host life span at 67 mg/kg, ip administered as single dose on 7th day post-tumor implantation; type: functional; conditions: route intraperitoneal; in short: as §2

**Q.** Which Activity (Mus musculus [1]) does the source give for `CC1(C)CCC(NC(=O)N(CCF)N=O)CC1` here?
**A.** inactive

**Q.** What about the ILS at 52 mg/kg [2] of the same compound?
**A.** 100%

**Q.** And the inhibition (Mus musculus [3])?
**A.** Active

**Q.** And the Activity (Mus musculus [4])?
**A.** inactive

**Q.** Which Activity (Mus musculus [5]) does the source give for `Cc1ccc(S(=O)(=O)NC(=O)N(CCCl)N=O)cc1` here?
**A.** inactive

**Q.** And the Activity (Mus musculus [6])?
**A.** inactive

**Q.** What about the ILS at 93 mg/kg [7] of the same compound?
**A.** 28%

**Q.** What about the ILS at 62 mg/kg [8] of the same compound?
**A.** 28%

**Q.** What about the inhibition (Mus musculus [9]) of the same compound?
**A.** inactive

**Q.** And the inhibition (Mus musculus [10])?
**A.** inactive

**Q.** What about the inhibition (Mus musculus [3]) of the same compound?
**A.** inactive

**Q.** And the Activity (Mus musculus [4])?
**A.** inactive

**Q.** What about the ILS [11] of the same compound?
**A.** >25%

**Q.** Which Activity (Mus musculus [12]) does the source give for `O=NN(CCF)C(=O)NC1CC2CCC1C2` (stereo not drawn) here?
**A.** inactive

**Q.** And the ILS at 9 mg/kg [13]?
**A.** 40%

**Q.** And the inhibition (Mus musculus [14])?
**A.** inactive

**Q.** For `O=NN(CCCl)C(=O)NC1C2CC3CC(C2)CC1C3` (stereo not drawn), which Activity (Mus musculus [15]) is on record?
**A.** inactive

**Q.** What about the ILS at 144 mg/kg [16] of the same compound?
**A.** 19%

**Q.** And the Activity (Mus musculus [17])?
**A.** inactive

**Q.** What about the Activity (Mus musculus [18]) of the same compound?
**A.** inactive

**Q.** And the Ratio [19]?
**A.** 0.6

**Q.** What about the inhibition (Mus musculus [3]) of the same compound?
**A.** Active

**Q.** What about the Activity (Mus musculus [4]) of the same compound?
**A.** inactive

**Q.** For `O=NN(CCCl)C(=O)N[C@H]1CC[C@@H](C(=O)O)CC1`, which ILS at 20 mg/kg [20] is on record?
**A.** 0%

**Q.** What about the ILS at 13 mg/kg [21] of the same compound?
**A.** 35%

**Q.** What about the Activity (Mus musculus [22]) of the same compound?
**A.** inactive

**Q.** And the Activity (Mus musculus [23])?
**A.** inactive

**Q.** What about the ILS at 30 mg/kg [24] of the same compound?
**A.** 79%

**Q.** What about the ILS at 20 mg/kg [25] of the same compound?
**A.** 90%

**Q.** And the Time [26]?
**A.** 23 days

**Q.** And the Activity [27]?
**A.** >50%

**Q.** And the Ratio [19]?
**A.** 0.6

**Q.** And the inhibition (Mus musculus [3])?
**A.** Active

**Q.** What about the Activity (Mus musculus [4]) of the same compound?
**A.** inactive

**Q.** With `CC[C@H]1CC[C@H](NC(=O)N(CCCl)N=O)CC1` as the compound, how does the Activity (Mus musculus [28]) read?
**A.** inactive

**Q.** What about the ILS at 67 mg/kg [29] of the same compound?
**A.** 17%

**Q.** What about the inhibition (Mus musculus [3]) of the same compound?
**A.** Active

**Q.** What about the Activity (Mus musculus [4]) of the same compound?
**A.** inactive
